Measurements as given in ChEMBL document CHEMBL4371043, “Dynamic Generation of G-Quadruplex DNA Ligands by Target-Guided Combinatorial Chemistry on a Magnetic Nanoplatform” (J Med Chem, 2019).
Active and inactive are the calls of the source. The calls are words filed in the database; no cut-off is given here.

Assays:
Quadruplex DNA [1] = experiment: Binding affinity to cMYC G-quadruplex DNA G to A mutant promoter sequence (unknown origin) transfected in human Hela cells assessed as reduction in c-MYC promoter-linked expression at 1 to 1.5 uM incubated for 36 hrs by dual-luciferase reporter gene assay relative to control; type: cell-based
Procedure, shortened: (§1)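 Dual luciferase in HeLa: 0.2 μg c-MYC Del4 firefly reporter (wild-type or G-to-A mutant G-rich region) co-transfected with 30 ng pRL-TK Renilla control, Lipofectamine 2000, serum-free DMEM; after 8 h switched to complete medium with ligand at 1 or 1.5 μM. Lysed at 36 h; firefly activity normalised to Renilla.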

dsDNA [2] = experiment: Binding affinity to 6-FAM/TAMRA labeled double stranded DNA (unknown origin) in potassium cacodylate buffer assessed as change in melting temperature at 1 uM at pH 7.4 by FRET-Based DNA melting assay; type: nucleic-acid assay
Procedure, shortened: (§2)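 FRET melting: FAM/TAMRA dual-labelled oligos (G4: TG4AG3TG4AG3TG4A2G2; duplex: CA5T5GCA5T5G) annealed at 400 nM in 60 mM potassium cacodylate pH 7.4 (95 °C 5 min, cool 0.1 °C/min). Melting run on 200 nM oligo ± 1 μM ligand; excitation 480 nm, emission 530 nm, 37–95 °C, 30 reads per °C. ΔTm versus ligand-free DNA.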

Quadruplex DNA [3] = experiment: Binding affinity to cMYC G-quadruplex DNA (unknown origin) in tris-KCL buffer by fluorimetric titration assay; type: nucleic-acid assay
Procedure, shortened: (§3)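 Fluorimetric titration: unlabelled pre-folded G4 (TG4AG3TG4AG3TG4A2G2) or duplex (CA5T5GCA5T5G) DNA added stepwise to 0.25 μM ligand in filtered, degassed 100 mM Tris·KCl pH 7.4; 25 °C, 1 cm quartz cuvette, excitation 300 nm. Apparent Kd from fitting emission intensity against [DNA] to a one-site Hill equation.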

[4] = Cytotoxicity against human NKE cells assessed as reduction in cell viability after 24 hrs by XTT assay; type: cell-based
Procedure, shortened: (§4)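 XTT viability: HeLa (DMEM), A549 (Ham's F12K) or NKE (glutamine-supplemented RPMI 1640), all with 10% FBS, 37 °C, 5% CO2; 10^4–10^5 cells/well exposed to 0–50 μM compound for 24 h, in triplicate. XTT/PMS added 2 h at 37 °C; absorbance 450 nm; viability as percent of untreated control.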

Quadruplex DNA [5] = experiment: Binding affinity to 6-FAM/TAMRA labeled cMYC G-quadruplex DNA (unknown origin) in potassium cacodylate buffer assessed as change in melting temperature at 1 uM at pH 7.4 by FRET-Based DNA melting assay; type: nucleic-acid assay; procedure, shortened: as §2
A549 = experiment: Cytotoxicity against human A549 cells assessed as reduction in cell viability after 24 hrs by XTT assay; type: functional, cell-based; conditions: A549, 24 h; procedure, shortened: as §4
Quadruplex DNA [6] = experiment: Binding affinity to cMYC G-quadruplex DNA (unknown origin) assessed as reduction in fluorescence intensity at 0.25 uM by fluorimetric titration relative to control; type: nucleic-acid assay; procedure, shortened: as §3
Quadruplex DNA [7] = experiment: Displacement thiazole orange from cMYC G-quadruplex DNA (unknown origin) in tris-KCL buffer after 30 mins by FID assay; type: nucleic-acid assay
Procedure, shortened: (§5)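 Thiazole orange displacement: pre-folded G4 or duplex DNA (0.25 μM) with TO (0.50 μM) in 100 mM Tris–KCl pH 7.4, 30 min rt; compound added stepwise, 3 min equilibration each, spectra excited at 501 nm. Percent TO displaced = 100 − (FA×100/FA0) from emission area; DC50 read from displacement-versus-concentration plot.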

HeLa [8] = experiment: Cytotoxicity against human HeLa cells assessed as reduction in cell viability after 24 hrs by XTT assay; type: functional, cell-based; procedure, shortened: as §4
dsDNA [9] = experiment: Binding affinity to double stranded DNA (unknown origin) in tris-KCL buffer by fluorimetric titration assay; type: nucleic-acid assay; procedure, shortened: as §3
dsDNA [10] = experiment: Binding affinity to double stranded DNA (unknown origin) assessed as reduction in fluorescence intensity at 0.25 uM by fluorimetric titration relative to control; type: nucleic-acid assay; procedure, shortened: as §3
dsDNA [11] = experiment: Displacement thiazole orange from double stranded DNA (unknown origin) in tris-KCL buffer after 30 mins by FID assay; type: nucleic-acid assay; procedure, shortened: as §5
Quadruplex DNA [12] = experiment: Binding affinity to cMYC G-quadruplex DNA in human HeLa cells assessed as reduction in cMYC protein expression after 24 hrs by Western blot analysis; type: cell-based
Procedure, shortened: (§6)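 Western blot, HeLa: 24 h ligand exposure at 1.0, 1.5 or 2.0 μM; lysis in 20 mM Tris/100 mM NaCl/1 mM EDTA/0.5% Triton X-100, protein by Folin-Lowry; 70 μg on 12% SDS-PAGE, nitrocellulose, 4% BSA block; rabbit anti-c-MYC and mouse anti-GAPDH overnight at 4 °C, HRP secondaries 2 h; bands quantified densitometrically.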

Quadruplex DNA [13] = experiment: Binding affinity to cMYC G-quadruplex DNA in human HeLa cells assessed as reduction in cMYC protein expression at 1.5 uM after 24 hrs by Western blot analysis relative to control; type: cell-based; procedure, shortened: as §6
Quadruplex DNA [14] = experiment: Effect on native parallel topology of cMYC G-quadruplex DNA (unknown origin) assessed as formation of negative band at 240 nm up to 10 equiv concentration by CD spectroscopy; type: nucleic-acid assay
Quadruplex DNA [15] = experiment: Binding affinity to cMYC G-quadruplex DNA in human HeLa cells assessed as induction of DNA damage by measuring increase in gammaH2AX foci at 1 to 2 uM measured after overnight incubation by alexafluor-647-based flow cytometry; type: cell-based
Procedure, shortened: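 γH2AX flow cytometry: HeLa treated overnight with 1 or 2 μM ligand, trypsinised, fixed in 1% paraformaldehyde 30 min rt, permeabilised with 0.03% saponin 20 min, then stained 3 h with Alexa Fluor 647 anti-γH2AX (1:100 in PBS + 0.1% FBS).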

Quadruplex DNA [16] = experiment: Effect on native parallel topology of cMYC G-quadruplex DNA (unknown origin) assessed as formation of positive band at 260 nm up to 10 equiv concentration by CD spectroscopy; type: nucleic-acid assay
HeLa [17] = experiment: Effect on GAPDH protein expression in human HeLa cells at 1 to 2 uM after 24 hrs by Western blot analysis relative to control; type: ADME, cell-based; procedure, shortened: as §6
Quadruplex DNA [18] = experiment: Binding affinity to 6-FAM/TAMRA labeled cMYC G-quadruplex DNA (unknown origin) in potassium cacodylate buffer assessed as change in melting temperature at 1 uM at pH 7.4 in presence of 1 to 200 equiv calf thymus DNA by FRET-Based DNA melting assay; type: nucleic-acid assay
Procedure, shortened: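 Competition FRET melting: 0.2 μM FAM/TAMRA-labelled c-MYC G4 oligo with 1 μM ligand plus unlabelled calf-thymus duplex DNA at 1–200 equivalents of G4; ΔTm followed (excitation 480 nm, emission 530 nm, 37–95 °C ramp).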

Quadruplex DNA [19] = experiment: Binding affinity to wild type cMYC G-quadruplex DNA promoter sequence (unknown origin) transfected in human Hela cells assessed as reduction in c-MYC promoter-linked expression at 1.5 uM incubated for 36 hrs by dual-luciferase reporter gene assay relative to control; type: cell-based; procedure, shortened: as §1
Quadruplex DNA [20] = experiment: Binding affinity to cMYC G-quadruplex DNA in human HeLa cells assessed as reduction in cMYC protein expression at 1 uM after 24 hrs by Western blot analysis relative to control; type: cell-based; procedure, shortened: as §6
dsDNA [21] = experiment: Binding affinity to double stranded DNA (unknown origin) assessed as increase in emission intensity at 0.25 uM by fluorimetric titration relative to control; type: nucleic-acid assay; procedure, shortened: as §3
Quadruplex DNA [22] = experiment: Binding affinity to cMYC G-quadruplex DNA in human HeLa cells assessed as reduction in cMYC protein expression at 2 uM after 24 hrs by Western blot analysis relative to control; type: cell-based; procedure, shortened: as §6
[23] = Drug level in human HeLa cell nucleus at 0.5 uM measured after overnight incubation by NucRed647-staining based confocal microscopy; type: ADME, subcellular
Procedure, shortened: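 Confocal: HeLa on coverslips treated overnight with 0.5 μM ligand, fixed 12 min in 1:1 acetone/methanol at −20 °C, nuclei stained with NucRed 647 Live 10 min in the dark; ligand localisation imaged by confocal laser scanning.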

Quadruplex DNA [24] = experiment: Binding affinity to wild type cMYC G-quadruplex DNA promoter sequence (unknown origin) transfected in human Hela cells assessed as reduction in c-MYC promoter-linked expression at 1 uM incubated for 36 hrs by dual-luciferase reporter gene assay relative to control; type: cell-based; procedure, shortened: as §1
Quadruplex DNA [25] = experiment: Binding affinity to cMYC G-quadruplex DNA (unknown origin) assessed as induction of red shift at 0.25 uM in presence of increasing concentration of DNA by fluorimetric titration relative to control; type: nucleic-acid assay; procedure, shortened: as §3
Quadruplex DNA [26] = experiment: Binding affinity to cMYC G-quadruplex DNA (unknown origin) assessed as increase in emission intensity at 0.25 uM in presence of increasing concentration of DNA by fluorimetric titration relative to control; type: nucleic-acid assay; procedure, shortened: as §3
Quadruplex DNA [27] = experiment: Binding affinity to cMYC G-quadruplex DNA G to A mutant promoter sequence (unknown origin) transfected in human Hela cells assessed as reduction in c-MYC promoter-linked expression at 1.5 uM incubated for 36 hrs by dual-luciferase reporter gene assay relative to control; type: cell-based; conditions: in the assay text read “wild-type promoter sequence” for “G to A mutant promoter sequence”; procedure, shortened: as §1

SMILES: C#CCNCc1ccc2c(c1)c1cc(-c3ccc(OC)cc3)ccc1n2CCCN(C)C
- Activity (Quadruplex DNA [1]): inactive
- ΔTm (dsDNA [2]): 8.5 °C
- Kd (Quadruplex DNA [3]): 7.17 µM
- IC50 [4]: > 50 µM
- ΔTm (Quadruplex DNA [5]): 11.8 °C
- IC50 (A549): > 25 µM
- fold change (FC) (Quadruplex DNA [6]): 1.5
- DC50 (Quadruplex DNA [7]): > 25 µM
- IC50 (HeLa [8]): 11.5 µM
- Kd (dsDNA [9]): 7.03 µM
- fold change (FC) (dsDNA [10]): 1.5
- DC50 (dsDNA [11]): > 30 µM

SMILES: COc1ccc(-c2ccc3c(c2)c2cc(CNc4ccc(OCCCN(C)C)cc4)ccc2n3CCCN(C)C)cc1
- inhibition (Quadruplex DNA [12]): Dose-dependent effect
- inhibition (Quadruplex DNA [13]): 57%
- Activity (Quadruplex DNA [1]): inactive
- Activity (Quadruplex DNA [14]): inactive
- Activity (Quadruplex DNA [15]): Active
- Activity (Quadruplex DNA [16]): inactive
- ΔTm (dsDNA [2]): 0.58 °C
- Activity (HeLa [17]): Non-Toxic
- Activity (Quadruplex DNA [18]): Active
- inhibition (Quadruplex DNA [19]): 45%
- Kd (Quadruplex DNA [3]): 1.08 µM
- inhibition (Quadruplex DNA [20]): 27%
- Activity (dsDNA [21]): inactive
- IC50 [4]: > 50 µM
- ΔTm (Quadruplex DNA [5]): 23.4 °C
- IC50 (A549): 6.4 µM
- inhibition (Quadruplex DNA [22]): 65%
- Drug uptake [23]: Active
- inhibition (Quadruplex DNA [24]): 31%
- DC50 (Quadruplex DNA [7]): 2.25 µM
- Activity (Quadruplex DNA [25]): Active
- IC50 (HeLa [8]): 2.5 µM
- DC50 (dsDNA [11]): > 30 µM
- fold change (FC) (Quadruplex DNA [26]): 4.4

SMILES: COc1ccc(-c2ccc3c(c2)c2cc(CNCCCN(C)C)ccc2n3CCCN(C)C)cc1
- ΔTm (dsDNA [2]): 7.2 °C
- ΔTm (Quadruplex DNA [5]): 5.3 °C

SMILES: COc1ccc(-c2ccc3c(c2)c2cc(CNc4nccs4)ccc2n3CCCN(C)C)cc1
- ΔTm (dsDNA [2]): 1.15 °C
- ΔTm (Quadruplex DNA [5]): 3.2 °C

SMILES: COc1ccc(-c2ccc3c(c2)c2cc(CNc4ccc(Br)cc4C)ccc2n3CCCN(C)C)cc1
- ΔTm (dsDNA [2]): 0.44 °C
- ΔTm (Quadruplex DNA [5]): 3.3 °C

SMILES: COc1ccc(-c2ccc3c(c2)c2cc(CNC4CC4)ccc2n3CCCN(C)C)cc1
- ΔTm (dsDNA [2]): 1.1 °C
- ΔTm (Quadruplex DNA [5]): 3.5 °C

SMILES: COc1ccc(-c2ccc3c(c2)c2cc(CNc4ccc(C#CCN(C)C)cc4)ccc2n3CCCN(C)C)cc1
- ΔTm (dsDNA [2]): 3.79 °C
- ΔTm (Quadruplex DNA [5]): 5 °C

SMILES: COc1ccc(-c2ccc3c(c2)c2cc(CNc4ccc(O)cc4)ccc2n3CCCN(C)C)cc1
- ΔTm (dsDNA [2]): 1.9 °C
- ΔTm (Quadruplex DNA [5]): 0.7 °C

SMILES: COc1ccc(-c2ccc3c(c2)c2cc(CNc4ccc([N+](=O)[O-])cc4)ccc2n3CCCN(C)C)cc1
- ΔTm (dsDNA [2]): 2.4 °C
- ΔTm (Quadruplex DNA [5]): 3.4 °C

SMILES: CCCCNCc1ccc2c(c1)c1cc(-c3ccc(OC)cc3)ccc1n2CCCN(C)C
- ΔTm (dsDNA [2]): 9.5 °C
- inhibition (Quadruplex DNA [27]): 14%
- Kd (Quadruplex DNA [3]): 5.72 µM
- IC50 [4]: > 50 µM
- ΔTm (Quadruplex DNA [5]): 13.6 °C
- IC50 (A549): 4.3 µM
- DC50 (Quadruplex DNA [7]): 8.01 µM
- IC50 (HeLa [8]): 2 µM
- Kd (dsDNA [9]): 6.63 µM
- DC50 (dsDNA [11]): > 30 µM
